The target of data set [1] is T1, hDAO (human diamine oxidase) (Homo sapiens, UniProt P19801).
T1 sequence (P19801 20-751): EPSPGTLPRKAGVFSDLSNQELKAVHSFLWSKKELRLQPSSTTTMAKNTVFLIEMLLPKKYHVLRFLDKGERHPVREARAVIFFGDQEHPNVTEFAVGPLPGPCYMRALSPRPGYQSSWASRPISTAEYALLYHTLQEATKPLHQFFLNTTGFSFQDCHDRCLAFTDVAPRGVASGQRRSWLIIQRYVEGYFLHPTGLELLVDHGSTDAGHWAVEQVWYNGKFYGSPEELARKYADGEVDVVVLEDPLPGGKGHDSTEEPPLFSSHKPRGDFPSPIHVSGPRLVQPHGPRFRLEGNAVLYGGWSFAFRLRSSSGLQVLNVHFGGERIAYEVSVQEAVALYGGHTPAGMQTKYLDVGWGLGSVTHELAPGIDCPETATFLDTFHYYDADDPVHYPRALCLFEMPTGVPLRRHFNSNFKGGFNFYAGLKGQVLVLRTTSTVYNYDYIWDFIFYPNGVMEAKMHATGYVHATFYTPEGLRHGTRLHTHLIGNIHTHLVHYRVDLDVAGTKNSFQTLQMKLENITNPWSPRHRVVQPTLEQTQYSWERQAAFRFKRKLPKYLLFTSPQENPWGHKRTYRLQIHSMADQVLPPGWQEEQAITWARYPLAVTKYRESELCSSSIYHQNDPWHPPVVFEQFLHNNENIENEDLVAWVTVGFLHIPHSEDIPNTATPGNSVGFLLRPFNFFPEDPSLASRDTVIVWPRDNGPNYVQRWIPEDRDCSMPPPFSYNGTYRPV
Briefly: Inhibition of hDAO putrescine oxidation. Type of data set: biochemical. To be noted: for Mode of Inhibition: hDAO, putrescine oxidation, global nonlinear regression.

The conditions of data set [2]: patients, intravenous treatment; ref [59], [73], [79]–[81]; cited from earlier work.
The next data set concerns the target T2, hVAP-1 (Homo sapiens, UniProt Q16853).
T2 sequence (Q16853 1-763): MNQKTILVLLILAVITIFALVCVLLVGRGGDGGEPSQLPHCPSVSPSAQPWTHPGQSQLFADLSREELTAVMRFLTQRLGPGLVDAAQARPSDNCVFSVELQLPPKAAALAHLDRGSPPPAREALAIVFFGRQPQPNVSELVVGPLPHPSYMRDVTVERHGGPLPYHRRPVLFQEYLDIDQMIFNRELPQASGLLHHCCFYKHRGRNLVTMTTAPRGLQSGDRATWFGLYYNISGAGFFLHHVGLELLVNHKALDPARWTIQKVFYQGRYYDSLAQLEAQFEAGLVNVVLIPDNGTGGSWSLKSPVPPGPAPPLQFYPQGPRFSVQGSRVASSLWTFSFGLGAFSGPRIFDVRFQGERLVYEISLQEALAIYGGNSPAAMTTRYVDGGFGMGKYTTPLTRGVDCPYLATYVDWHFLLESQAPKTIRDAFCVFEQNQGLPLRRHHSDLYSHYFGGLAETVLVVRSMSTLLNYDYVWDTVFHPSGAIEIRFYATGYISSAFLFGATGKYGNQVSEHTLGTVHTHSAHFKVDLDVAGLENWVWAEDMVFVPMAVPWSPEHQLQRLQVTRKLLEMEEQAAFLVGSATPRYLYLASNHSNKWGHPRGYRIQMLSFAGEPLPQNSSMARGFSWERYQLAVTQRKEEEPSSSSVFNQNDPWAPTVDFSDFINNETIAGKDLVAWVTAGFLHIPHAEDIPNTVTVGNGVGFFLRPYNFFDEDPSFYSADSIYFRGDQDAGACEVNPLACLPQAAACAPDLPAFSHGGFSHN
Briefly: Inhibition of hVAP-1 amine oxidase activity. Type of data set: biochemical. Particulars: for Mode of Inhibition: hVAP-1. The method in brief: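 Purified human VAP-1 was supplied as a gift. Activity was followed as benzaldehyde production at 250 nm over 5 min (ε 12,800 M⁻¹cm⁻¹) in 100 mM potassium phosphate, pH 7.2, at 37 °C, with and without test compound. Ki and mode came from global nonlinear regression, choosing the best-fitting competitive, uncompetitive, noncompetitive or mixed model.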

The conditions of data set [3]: AIDS patients under pentamidine treatment; ref [72]–[78]; cited from earlier work.

As to `N=C(N)c1ccc(N=NNc2ccc(C(=N)N)cc2)cc1` [Berenil, 1,3-bis(4’-amidinophenyl)triazene], in data set [1], the “inhibition of hDAO, in words” value is listed as “very potent inhibitors”. Moreover, the “Mode of Inhibition” value was “Mixed” in data set [1] and “mixed type/partial competitive inhibition” in data set [1] (listed as berenil).

For orientation: Ki means the dissociation constant of the complex between target and ligand, obtained from inhibition or displacement. High values mean lower affinity, low ones higher affinity. As to `CN/C(=N/CCSCc1nc[nH]c1C)NC#N` [Cimetidine], in data set [1], the inhibitory constant (Ki) is 90 ± 14 µM and the “Mode of Inhibition” value is given as “Mixed”.

Take `Clc1cccc(Cl)c1N=C1NCCN1` [Clonidine]: in data set [1], the Ki was 100 ± 8 µM; the “inhibition of hDAO, in words” value is “weak inhibitor”; the “Mode of Inhibition” value is “Mixed”.

In data set [1], `NCCCCN` [putrescine, 1,4-diaminobutane] registered a Ki of 2270 ± 140 µM.

With `N=C(N)c1ccc(OCCCCCOc2ccc(C(=N)N)cc2)cc1` [Pentamidine, 1,5-bis(4-amidinophenoxy)pentane], in data set [1], the “inhibition of hDAO, in words” value is on record as “very potent inhibitors” and the “Mode of Inhibition” value was “mixed type/partial competitive inhibition”. Further, in data set [2], the “Plasma concentration, lower end of range” value is recorded as 25 ng/mL; the “Plasma concentration, lower end of range (molar)” value was 43 nM; the “Plasma concentration, upper end of range” value is recorded as 1.4 g/mL; the “Plasma concentration, upper end of range (molar)” value was 2300 nM. Further, on hVAP-1, the affinity, expressed as Ki, was 1.1 ± 0.04 µM and the “Mode of Inhibition” value is “Noncompetitive”. Moreover, the “Mode of Inhibition” value at hVAP-1 (listed as pentamidine) was “purely noncompetitive”. Also, the “AIDS patients with adverse side effects” value in data set [3] was “at least 70%”.

As to `NNC(=O)c1ccncc1` [Isoniazid], in data set [1], the inhibitory constant (Ki) amounted to 970 ± 50 µM and the “Mode of Inhibition” value is reported as “purely noncompetitive”.
